What is called viability is a read-out of living cells in per cent, often relative to untreated cells. For orientation: inhibition means the relative decrease from the control value, in per cent.

The values that follow come from PubChem BioAssay.

Experiment [1] can be described thus: S. cerevisiae growth inhibition in permissive medium (OD615), pilot counter-assay for S. cerevisiae lifespan shortening project, permissive growth control (AID 705;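 active = growth inhibition above 25% in both replicates, a cutoff set 3 SD above the mean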). The settings on record: OD615, 24 h, at 10 µM, hits give high values. In a few lines:
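System: Engineered DeaD yeast | Buffer or medium: SC raffinose/galactose permissive medium | Doses: 10 µM single dose, 0.25% DMSO | Times: 24 h exposure, 30 °C | Measured by: OD615 turbidity read | Read-out: Yeast growth inhibition indicated by reduced 24 h OD615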

Experiment [2] is described as follows: S. cerevisiae growth inhibition in restrictive medium, OD615, pilot screen, restrictive growth control, yeast lifespan reduction project (AID 706;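 active = growth inhibition above a set limit, 3 SD over mean compound inhibition, in both replicates, cut at about 43% in these data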;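 note: modified DeaD lifespan yeast strain shifted to restrictive glucose medium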). Particulars: OD615, 48 h, at 10 µM, hits give high values. In a few lines:
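Assay system: engineered S. cerevisiae DeaD strain; Buffer or medium: CSMM-D glucose medium; Dosing: 10 µM compound, 0.25% DMSO; Times: cell pre-growth 4 h, compound exposure 48 h, 30 °C; Detection: absorbance (optical density) measured at 615 nm.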

Experiment [3] can be described thus: doxorubicin toxicity protection in MRP-1 cells – H69AR cells, CellTiter-Glo, duplicate, MRP-1 activator project, pilot screen (AID 807;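 active = viability increase at or above a cutoff of the median across tested compounds plus 3 SD, cut at about 8.5% in these data, passing the limit was not always enough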;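 note: compound pretreatment 18-22 h then 72 h combined with doxorubicin; 0% = doxorubicin alone and 100% = vehicle without doxorubicin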). The settings on record: H69AR viability with doxorubicin, CellTiter-Glo luminescence; at 10 µM; hits give high values.
Experiment [4] in a line: viability of HCT116 without oncogenic beta-catenin – human colon tumor cells, pilot screen (AID 823;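 active = cell viability at or below a set limit in both duplicate runs, the limit being the all-compound median minus 4 SD, cut at about 23% in these data, passing the limit was not always enough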;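 note: 0% = wells killed by 20 µM Hyamine and 100% = untreated DMSO cell wells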). Particulars: HCT116 beta-catenin knockout viability, CellTiter-Glo, 60 h; at 10 µM; hits give low values. (In general: Cellular ATP, detected with luciferase, serves as a proxy for viable cell number.)
A short description of experiment [5]: viability of PTEN-null HCT116 cells – cell-based, HCT116 clonal line, CellTiter-Glo, pilot screen (AID 824).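 Note: 0% = 20 µM Hyamine control and 100% = vehicle cell control.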 The settings on record: HCT116 PTEN-deleted viability, 60 h, at 10 µM, hits give low values.
The nature of experiment [6]: RAM pathway blockade in budding yeast – dse1pr::URA3 reporter, 5-FOA selection, pilot screen (AID 869;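 active = inhibition over a set limit, the all-compound mean plus 3 SD, in both replicate runs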;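 note: 0% = DMSO wells with no growth and 100% = 10 µM 1-NA-PP1 with full growth; RAM network block rescues cells from 5-FOA so hits raise OD615 growth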). The settings on record: S. cerevisiae dse1pr::URA3 5-FOA growth, OD615, 2 d; at 10 µM; hits give high values; strain carries analog-sensitive mutant Cbk1 kinase.
Experiment [7] is described as follows: RAM signaling pathway blockade in yeast – S. cerevisiae, Pdr1DBD-CYC8 efflux-inhibited sensitized strain, primary screen (AID 1298;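 active = RAM network inhibition above 8.4% in each of two replicates, 3 SD over the compound average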;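 note: 0% = DMSO untreated cells without growth and 100% = 10 µM 1-NA-PP1 full growth; higher means more yeast growth rescued from 5-FOA killing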). Particulars: S. cerevisiae cbk1-as DSE1-URA3 strain, 5-FOA growth OD615, 2 d; at 50 µM; hits give high values.

Each structure is given as a SMILES string. Values without a mark were called inactive. Records with an inconclusive call do not appear. Activity calls are given as the source filed them.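 Rule for the calls, unless noted: active = viability at or below 27.92% in each of two runs, the all-compound median minus 4 SD; inconclusive = no clear call, values can overlap the other calls; inactive = the rest.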

On to `CCCC(=O)Nc1nc2ccc(S(=O)(=O)N3CCCCC3)cc2s1`, for which the growth inhibition is -20.7% in experiment [1] and -19.5% in experiment [2]. The viability increase in experiment [3] is -6.94%. For the same compound, the viability in experiment [4] was 32.5%; in experiment [5], 37.3%. Also, the inhibition in experiment [6] is 1.27%. In addition, in experiment [7], the RAM network inhibition was 1.93%.

For the compound `Cn1c(NC(=O)c2ccc(Cl)cc2Cl)cc(=O)n(C)c1=O`, the growth inhibition is -4.17% in experiment [1] and 0.265% in experiment [2]. In experiment [3], the viability increase is -2.37%. Also, the viability in experiment [4] is 98.7%; in experiment [5] it was 90.8%. Moreover, in experiment [6], the inhibition is 0.95%. Moreover, the RAM network inhibition in experiment [7] is -0.2%.

Turning to `CCC(C)(c1ccc(C(=O)OC)s1)c1ccc(C(=O)OC)s1`, the growth inhibition was -5.53% in experiment [1] and -2.49% in experiment [2]. The viability increase in experiment [3] was 1.15%. Also, the viability is 73.3% in experiment [4] and 76.8% in experiment [5]. For the same compound, the inhibition in experiment [6] was 0.63%. Besides, the RAM network inhibition in experiment [7] is 1.02%.

Take `O=C(c1ccc(F)cc1)c1cn[nH]c1-c1ccccc1O`: the growth inhibition in experiment [1] was -15.3%; in experiment [2], -15.9%. Besides, in experiment [3], the viability increase was -1.5%. In addition, the viability in experiment [4] was 99.5%; in experiment [5], 94.9%. Also, the inhibition in experiment [6] was 2.42%. Further, the RAM network inhibition in experiment [7] is 4.4%.

On to `CC(=O)N(Cc1ccco1)C1(C(=O)NC2CCCCC2)CCCCC1`, for which the growth inhibition in experiment [1] is -10.7%; in experiment [2], -22.6%. Also, the viability increase in experiment [3] was -2.47%. Further, the values for the viability in experiment [4] and in experiment [5] were 94.9% and 94.5%, respectively. Moreover, in experiment [6], the inhibition was 3.02%. Besides, in experiment [7], the RAM network inhibition is 1.51%.

Take `O=C(NCCCn1ccnc1)c1cccc(S(=O)(=O)Nc2ccccc2F)c1`: the growth inhibition in experiment [1] was -13.9%; in experiment [2], -26.1%. Moreover, the viability increase in experiment [3] is -0.61%. Further, the viability was 92.3% in experiment [4] and 92.8% in experiment [5]. Further, the inhibition in experiment [6] is 2.51%. For the same compound, in experiment [7], the RAM network inhibition was 5.99%.

As to `CCCCCN=C(C)c1c(O)c2ccccc2oc1=O`, the growth inhibition in experiment [1] was 1.51%; in experiment [2] it was 1.03%. In addition, in experiment [3], the viability increase is 1.19%. The viability was 94.8% in experiment [4] and 90.7% in experiment [5]. The inhibition in experiment [6] is -0.66%. In addition, in experiment [7], the RAM network inhibition is -1.55%.

Consider `COc1ccc(S(=O)(=O)Cc2ccc(C(=O)N3CCN(c4cccc(C)c4C)CC3)o2)cc1`, for which the growth inhibition was -1.63% in experiment [1] and -1.19% in experiment [2]. The viability increase in experiment [3] was -5.44%. For the same compound, the viability in experiment [4] was 13% (active); in experiment [5], 17.6% (active). For the same compound, the inhibition in experiment [6] is 1.52%. Further, in experiment [7], the RAM network inhibition was 3.74%.

As to `Brc1[nH]nc2ccccc12`, the growth inhibition in experiment [1] is -1.23%; in experiment [2], 5.22%. For the same compound, in experiment [3], the viability increase is -3.24%. Further, the viability in experiment [4] is 96.7%; in experiment [5], 94.9%. Besides, the inhibition in experiment [6] is 0.28%. The RAM network inhibition in experiment [7] was 0.05%.

In the case of `CCc1cc(=O)oc2cc(C)cc(O)c12`, the growth inhibition in experiment [1] is -16.6%; in experiment [2] it was -7.76%. For the same compound, in experiment [3], the viability increase is -1.72%. Further, the viability in experiment [4] is 95.3%; in experiment [5], 99.8%. Moreover, the inhibition in experiment [6] is 0.2%. For the same compound, in experiment [7], the RAM network inhibition is 1.99%.

`CCn1cc(S(=O)(=O)CC(=O)Nc2ccc(C)cc2)c2ccccc21`: the growth inhibition in experiment [1] was 0.74%; in experiment [2] it was -4.11%. Moreover, the viability increase in experiment [3] was -0.58%. The values for the viability in experiment [4] and in experiment [5] were 92.7% and 93%, respectively. Moreover, in experiment [6], the inhibition is 1.61%. Moreover, the RAM network inhibition in experiment [7] is 2.02%.

In the case of `CCc1ccc(Nc2cc(C)nc3nc(C)nn23)cc1`, the growth inhibition in experiment [1] was -16.8%; in experiment [2], -7.12%. In experiment [3], the viability increase was -4.04%. Also, the values for the viability in experiment [4] and in experiment [5] were 96.8% and 96%, respectively. The inhibition in experiment [6] is 1.99%. In experiment [7], the RAM network inhibition is 4.01%.

As to `O=C(c1cc(-c2ccc(O)cc2)on1)N1CCc2ccccc2C1`, the growth inhibition in experiment [1] is -16.4%; in experiment [2], 15.6%. The viability increase in experiment [3] was -4.4%. For the same compound, the viability in experiment [4] is 93%; in experiment [5] it was 91.1%. The inhibition in experiment [6] was 0.875%. Further, the RAM network inhibition in experiment [7] is -2.87%.

Consider `CCc1ccc(NC(=O)CN(c2ccc3c(c2)OCO3)S(=O)(=O)c2c(C)noc2C)cc1`, for which the growth inhibition in experiment [1] is -16.8%; in experiment [2], -11.4%. Also, the viability increase in experiment [3] is 0.12%. For the same compound, the values for the viability in experiment [4] and in experiment [5] were 85.5% and 80.5%, respectively. For the same compound, in experiment [6], the inhibition was 3.38%. In addition, the RAM network inhibition in experiment [7] was 9.54%.

`COc1ccc(NC(=O)C(c2ccccc2)N(C)C(=O)c2cnccn2)cc1` (stereo unspecified): the growth inhibition is -4.62% in experiment [1] and -12.6% in experiment [2]. Also, the viability increase in experiment [3] was -1.52%. Moreover, the viability in experiment [4] was 99.2%; in experiment [5] it was 90.8%. For the same compound, the inhibition in experiment [6] is 0.88%. Besides, the RAM network inhibition in experiment [7] is 0.05%.

In the case of `CN(CC(=O)NC1CCCc2ccccc21)S(=O)(=O)c1ccc2c(c1)c(=O)n(C)c(=O)n2C` (stereo unspecified), the growth inhibition is -9.17% in experiment [1] and -10.7% in experiment [2]. Also, the viability increase in experiment [3] is -3.54%. Further, the viability in experiment [4] is 95.3%; in experiment [5] it was 94%. Also, the inhibition in experiment [6] was 2.24%. Moreover, in experiment [7], the RAM network inhibition is 1.42%.

Turning to `COc1cc(C(=O)Nc2ccc(S(=O)(=O)N3CCCCC3C)cc2)cc(OC)c1OC` (stereo unspecified), the growth inhibition was -18.5% in experiment [1] and -16.6% in experiment [2]. In addition, the viability increase in experiment [3] was -4.48%. Further, the viability was 69.9% in experiment [4] and 65.7% in experiment [5]. Further, the inhibition in experiment [6] was 1.7%. In experiment [7], the RAM network inhibition is 4.51%.

Turning to `O=C(CCS(=O)(=O)c1cccc2nsnc12)N1CCN(C(=O)c2ccco2)CC1`, the growth inhibition in experiment [1] is -2.63%; in experiment [2] it was -12.5%. Also, the viability increase in experiment [3] is -4.22%. The viability in experiment [4] was 103%; in experiment [5], 102%. Also, the inhibition in experiment [6] is 0.36%. Also, the RAM network inhibition in experiment [7] is 1.07%.
